The values that follow come from ChEMBL document CHEMBL4828745, “Discovery and Structure-Activity Relationships of Quinazolinone-2-carboxamide Derivatives as Novel Orally Efficacious Antimalarials” (J Med Chem, 2021).

For series [1], the system named is Plasmodium falciparum. The experiment in a line: Antiplasmodial activity against Plasmodium falciparum 3D7 infected in human erythrocyte assessed as intraerythrocytic growth inhibition incubated for 72 hrs by DAPI-staining based imaging analysis. Format: functional, organism-based. Particulars: 3D7, 72 h. An outline of the steps:
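P. falciparum 3D7 cultured in RPMI1640 with hypoxanthine, HEPES, 2.5 mg/mL AlbuMAX II and 5% human serum. Sorbitol-synchronized rings exposed 72 h at 37 °C under 5% CO2/5% O2, then DAPI-stained with saponin/Triton X-100 for 8 h in the dark. High-content imaging with spot detection. Duplicate points. Reference antimalarials run in each assay.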

Series [2] is described as follows: Fraction unbound in human plasma. Format: ADME, cell-free. An outline of the steps: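 Human plasma protein binding measured by rapid equilibrium dialysis.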
A short description of series [3]: Kinetic solubility of the compound in pH 6.5 phosphate buffer by nephelometry. Type of series: physicochemical. Particulars: read-out: Kinetic_solubility. The essentials: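 DMSO stock spiked into pH 6.5 phosphate buffer (1% DMSO final). After 30 min, solubility range estimated by nephelometry.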
The nature of series [4]: Intrinsic clearance in mouse liver microsomes at […] by LC-MS/MS analysis. Type of series: ADME, Microsome. The essentials:
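Liver microsomes (human, mouse or rat) at 0.4 mg/mL protein, 37 °C, with an NADPH-regenerating system. Compound at 0.25 or 0.5 μM. Acetonitrile/diazepam quench, LC-MS quantitation. CLint from the first-order degradation rate constant.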
(In general: Liver microsomes are vesicles of endoplasmic reticulum, rich in cytochrome P450 enzymes.)

The next series addresses T1, CYP1A2 (Homo sapiens, UniProt P05177).
T1 sequence (P05177 whole entry): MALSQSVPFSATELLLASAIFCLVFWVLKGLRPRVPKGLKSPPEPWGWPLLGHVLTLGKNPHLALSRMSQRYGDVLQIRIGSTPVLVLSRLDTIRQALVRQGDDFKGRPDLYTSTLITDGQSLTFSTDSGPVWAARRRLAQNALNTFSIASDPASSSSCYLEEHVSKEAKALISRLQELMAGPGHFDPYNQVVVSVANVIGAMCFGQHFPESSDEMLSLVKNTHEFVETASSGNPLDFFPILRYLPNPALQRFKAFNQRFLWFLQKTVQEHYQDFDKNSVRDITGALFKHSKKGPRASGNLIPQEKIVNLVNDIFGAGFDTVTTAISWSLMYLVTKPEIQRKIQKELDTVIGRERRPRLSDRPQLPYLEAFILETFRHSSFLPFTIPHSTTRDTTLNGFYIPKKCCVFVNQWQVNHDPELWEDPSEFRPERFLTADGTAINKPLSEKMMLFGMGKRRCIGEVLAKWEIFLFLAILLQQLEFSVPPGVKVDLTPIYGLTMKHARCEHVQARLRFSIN
As to the kind of experiment: Inhibition of CYP1A2 (unknown origin) at 10 uM by UPLC-MS analysis relative to control. Type of series: ADME. An outline of the steps:
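Human liver microsomes, using a substrate-specific metabolite approach. Test compound at 1 and 10 μM. Reference inhibitors: furafylline (1A2), sulfaphenazole (2C9), quinidine (2D6), ketoconazole (3A4). Specific metabolites quantified by UPLC-MS. Percent inhibition relative to incubation without inhibitor.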

Series [5] is described as follows: Stability in Sprague-Dawley rat plasma assessed as compound remaining at 1000 ng/ml after 2 hrs by LC-MS analysis. The note with it: read-out: Stability. Format: ADME, cell-free. The essentials:
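Pooled plasma (human, 3 donors; or male Sprague Dawley rat) spiked to nominal 1000 ng/mL, with at most 0.2% DMSO and 0.4% acetonitrile final. Held at 37 °C with timed aliquots. LC-MS against matrix standards with diazepam internal standard. Percent remaining is relative to the 5 min sample.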

The nature of series [6]: Apparent permeability of the compound from apical to basolateral side in human Caco-2 cells at 20 uM measured after 120 mins by LC-MS analysis. Format: ADME, cell-based. An outline of the steps: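 Caco-2 monolayers, apical-to-basolateral direction, in pH 7.4 HBSS with 20 mM HEPES on both sides. Donor at nominal 20 μM, 0.1% DMSO final. Flux followed over 120 min. Quantified by LC-MS with mass balance to derive Papp.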
Background: Caco-2 monolayers are a common model of the intestinal barrier.

Series [7] can be described thus: Intrinsic clearance in rat hepatocytes measured per 10^6 cells at 0.25 uM by LC-MS analysis. Type of series: ADME, cell-based, Hepatocyte. The note with it: read-out: CLH. An outline of the steps:
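Compound at 0.25 μM incubated with cryopreserved human or rat hepatocytes (1×10^6 cells/mL) in Krebs–Henseleit buffer at 37 °C. Quenched with acetonitrile containing diazepam. LC-MS quantitation. CLint from the first-order degradation rate constant.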

Series [8] concerns Plasmodium falciparum. The experiment in a line: Antimalarial activity against Plasmodium falciparum Dd2 DSM265 mutant harbouring […] assessed as inhibition of parasite growth incubated for […] by [3H]hypoxanthine incorporation assay based liquid scintillation counting method. Type of series: functional, organism-based. The essentials:
(§1)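 Genetically engineered P. falciparum lines carried mutations introduced into the Dd2 wild-type strain, which was tested alongside them. Growth inhibition was read by [3H]hypoxanthine incorporation over 72 h. IC50 is the mean of two independent biological replicates. Chloroquine and artesunate served as controls.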

In a further series the test system is Hepatocyte. The experiment in a line: Cytotoxicity against human hepatocyte measured after 96 hrs. Format: cell-based. The note with it: hepatocytes.
Series [9] relates to Plasmodium falciparum. As to the kind of experiment: Antimalarial activity against Plasmodium falciparum 3D70087/N9 infected in humanized NODscidlL2Rgamma null mouse model assessed as reduction in parasitemia at 100 mg/kg, po for 4 consecutive days measured after 7 days of post infection relative to control. Particulars: 3D70087/N9, po, 96 h, time 4 day. Type of series: functional. An outline of the steps: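 P. falciparum humanized SCID mouse model. Monosodium tetrahydrate salt given orally at 50 or 100 mg/kg on 4 consecutive days, n = 2 mice per group. Parasitemia read at day 7 post infection versus untreated controls.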

Series [10] deals with Plasmodium falciparum. The experiment in a line: Antimalarial activity against Plasmodium falciparum Dd2 MMV048 mutant harbouring Pf-pi4k assessed as inhibition of parasite growth incubated for […] by [3H]hypoxanthine incorporation assay based liquid scintillation counting method. Format: functional, organism-based. The essentials: as §1
For series [11], the system named is Plasmodium falciparum. The experiment in a line: Antimalarial activity against Plasmodium falciparum Cam3.1 harbouring Pf-crt, Pf-mdrl,Pf-dhfr, Pf-dhps, pf-kelch13 mutated loci assessed as inhibition of parasite growth incubated for […] by [3H]hypoxanthine incorporation assay based liquid scintillation counting method. Type of series: functional, organism-based. The essentials:
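Drug-resistant laboratory P. falciparum strains were compared against the sensitive strain NF54. Growth inhibition was read by a modified [3H]hypoxanthine incorporation assay over 72 h. IC50 is the mean of two independent biological replicates. Chloroquine and artesunate served as controls.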

Series [12] has as its system Plasmodium falciparum. The experiment in a line: Antimalarial activity against Plasmodium falciparum Dd2 […] mutant harbouring Pf-car1 assessed as inhibition of parasite growth incubated for […] by [3H]hypoxanthine incorporation assay based liquid scintillation counting method. Format: functional, organism-based. An outline of the steps: as §1

Structures are written as SMILES.

For `CCc1cccc(CNC(=O)c2nc3cccc(COCc4ccc(C(=O)O)cc4)c3c(=O)[nH]2)c1`, the IC50 in the series with Plasmodium falciparum [1] came out at 25 nM; in the series on Plasmodium falciparum [8], 23 nM; in the series on Plasmodium falciparum [10], 27 nM; in the series on Plasmodium falciparum [11], 31 nM; with Plasmodium falciparum [12] it was 18 nM. In addition, the Fu in series [2] is 0.2%. The solubility kinetic in series [3] was under 1.6 µg/mL. Besides, in series [4], the CLH was 183 uL/ml.millig. Moreover, at CYP1A2, the inhibition at 10 µM was under 10%. The remaining at 2 h, 1000 ng/ml in series [5] was determined as 93.4%. In addition, the Papp A→B at 2 h, 20 µM in series [6] was determined as 35 ×10⁻⁶ cm/s. Also, the hepatocyte CLint at 0.25 µM in [7] came to 6 µL/min/1e6 cells. Also, in the series with Hepatocyte, the Activity result is listed as “Non-Toxic”. In addition, the inhibition in vivo at 100 mg/kg in the series with Plasmodium falciparum [9] worked out at 89%.

Usually IC50 stands for the concentration needed to halve the response being measured. For orientation: inhibition means the drop in the measured response relative to a control, in per cent. Higher therefore signals strong suppression. By Papp A→B is commonly meant the apparent permeability from the apical to the basolateral side of a cell layer. As a reminder, the inhibition in vivo is the relative decrease from the control value, in per cent.
